Target: Monoacylglycerol lipase ABHD6 (Mus musculus) (UniProt Q8R2Y0)
Assay: liver ABHD6 blockade after oral dosing – gel-based competitive ABPP, fluorescence, mouse, powder samples, in vivo study for DAGLb inhibitor project, late-stage follow-up (AID 624077)
Details: C57BL mice oral dosing, stronger effect = higher value
Method in brief: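 system = liver membrane fraction from orally dosed C57BL mice, ABHD6 target | input = membranes 1 mg/mL | timing = 4 h oral dose-to-liver-harvest, 30 min 37 °C probe labelling | signal = in-gel fluorescence after SDS-PAGE | evaluation = % inhibition from ABHD6 band density | benchmarks = high control vehicle-treated liver, low control blank-gel background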

[1] = measured here: ABHD6 inhibition at 1 mg/kg
[2] = measured here: ABHD6 inhibition at 5 mg/kg

Sequence of Monoacylglycerol lipase ABHD6 (Mus musculus) (Q8R2Y0 whole entry, looked up): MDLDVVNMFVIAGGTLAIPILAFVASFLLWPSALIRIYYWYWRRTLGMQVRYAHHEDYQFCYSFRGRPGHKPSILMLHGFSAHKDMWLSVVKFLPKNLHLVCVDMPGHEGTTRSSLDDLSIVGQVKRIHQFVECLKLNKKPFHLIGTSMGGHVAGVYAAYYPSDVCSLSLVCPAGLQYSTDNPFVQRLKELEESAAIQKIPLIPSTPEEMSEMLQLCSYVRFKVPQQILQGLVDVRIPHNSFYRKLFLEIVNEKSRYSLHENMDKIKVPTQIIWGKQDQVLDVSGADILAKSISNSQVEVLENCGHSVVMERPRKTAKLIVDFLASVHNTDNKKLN

Structure (SMILES)	inhibition [%]	inhibition [1] [%]	inhibition [2] [%]
COc1ccccc1-c1ccc(-c2cn(C(=O)N3CCCCC3Cc3ccccc3)nn2)cc1 (centres undefined)	100	90	100
O=C(N1CCCCC1Cc1ccccc1)n1cc(-c2ccc(-c3ccccc3)cc2)nn1 (centres undefined)	100	100	100
COc1ccc(-c2ccc(-c3cn(C(=O)N4CCCCC4c4ccccc4)nn3)cc2)cc1 (centres undefined)	100	70	80
